Reference: ChEMBL document CHEMBL1125228, “A 3-D model for 5-HT1A-receptor agonists based on stereoselective methyl-substituted and conformationally restricted analogues of 8-hydroxy-2-(dipropylamino)tetralin” (J Med Chem, 1991)
Values joined by “and” are separate entries in the source; they are usually repeats but may differ in a detail not shown here. Equal values may be shown once.

How the values were obtained:
[1] = molecular target: Serotonin (5-HT) receptor (Rattus norvegicus) (UniProt P35563+P35365+P32305+P31388+Q9JJ16+P28564+P30994+Q62758+P08909+P14842+P30940+P35364+P19327+P28565); assay: Dose corresponding to half-maximal decrease of 5-HTP formation in the limbic and striatal parts of rat brain; type: functional, tissue-based
[2] = molecular target: T1, Dopamine receptor (Rattus norvegicus) (UniProt P25115+P19020+P30729+P18901+P61169); assay: In vivo accumulation of DOPA in hemisphere of rat brain at a dose of 53 umol/kg.; type: functional, organism-based
How it was run: (§1)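 Rats, reserpine-pretreated (5 mg/kg, i.e. 9 μmol/kg sc, 6 h before) or nonpretreated, given test hydrochloride sc in the neck (injection volume 5 mL/kg). Decarboxylase inhibitor NSD 1015 (100 mg/kg ip or 60 mg/kg sc) given 30 min later; decapitation after another 30 min. Brain dissected on ice into striatum, limbic system, hemispheres, brain stem. Homogenized in 0.1 M perchloric acid with α-methyl-DOPA internal standard; DOPA measured by ion-pair reversed-phase HPLC with electrochemical detection.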

[3] = molecular target: T2, 5-hydroxytryptamine receptor 1A (Rattus norvegicus, UniProt P19327); assay: Binding affinity at 5-hydroxytryptamine 1A receptor by the displacement of [3H]8-OH-DPAT in rat brain.; type: tissue-based
T2 sequence (P19327 whole entry): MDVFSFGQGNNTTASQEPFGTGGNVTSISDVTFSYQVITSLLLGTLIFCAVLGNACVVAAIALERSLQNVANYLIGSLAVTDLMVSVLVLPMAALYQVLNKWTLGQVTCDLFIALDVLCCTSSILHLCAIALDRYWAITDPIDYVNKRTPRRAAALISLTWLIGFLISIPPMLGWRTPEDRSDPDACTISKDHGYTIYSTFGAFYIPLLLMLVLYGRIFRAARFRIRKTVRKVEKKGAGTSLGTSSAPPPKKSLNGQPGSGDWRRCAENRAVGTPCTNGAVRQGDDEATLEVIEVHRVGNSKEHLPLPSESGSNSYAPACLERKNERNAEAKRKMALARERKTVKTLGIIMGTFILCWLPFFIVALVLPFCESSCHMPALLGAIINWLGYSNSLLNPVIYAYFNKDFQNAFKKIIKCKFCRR
How it was run: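 Rat brain membranes washed in 50 mM Tris-HCl pH 7.4, with a 37 °C 10 min incubation to remove endogenous 5-HT, used at 10 mg wet tissue/mL. Incubated 15 min at 37 °C with 1 nM [3H]-8-OH-DPAT, 3 mM CaCl2 and pargyline. Filtered and counted; 10 µM 5-HT defined nonspecific binding. IC50 from four-parameter logistic fit, converted to Ki by Cheng-Prusoff; mean ± SEM of N experiments.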

[4] = molecular target: T1, Dopamine receptor (Rattus norvegicus); assay: In vivo accumulation of DOPA in limbic of rat brain at a dose of 53 umol/kg.; type: functional, organism-based; how it was run: as §1
[5] = test system: Rattus norvegicus; assay: In vivo accumulation of DOPA in brain stem of rat brain at a dose of 53 umol/kg.; type: functional
How it was run: (§2)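 Hydrochlorides given sc in the neck (5 mL/kg) to rats, either untreated or reserpine-pretreated (5 mg/kg sc, 6 h before). Decarboxylase inhibitor NSD 1015 (100 mg/kg ip or 60 mg/kg sc) given 30 min later; rats decapitated after another 30 min. Striatum, limbic system, hemispheres and brain stem dissected on ice and homogenized in 0.1 M perchloric acid with α-methyl-DOPA internal standard. DOPA, DA, 5-HTP and 5-HT measured by ion-pair reversed-phase HPLC with electrochemical detection.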

[6] = test system: Rattus norvegicus; assay: In vivo accumulation of 5-HTP in brain stem of rat brain at a dose of 53 umol/kg.; type: functional; how it was run: as §2
[7] = test system: Rattus norvegicus; assay: In vivo accumulation of 5-HT in limbic of rat brain at a dose of 53 umol/kg.; type: functional; how it was run: as §2
[8] = test system: Rattus norvegicus; assay: In vivo accumulation of 5-HTP in limbic of rat brain at a dose of 53 umol/kg.; type: functional; how it was run: as §2
[9] = test system: Rattus norvegicus; assay: In vivo accumulation of DOPA in striatum of rat brain at a dose of 53 umol/kg.; type: functional; how it was run: as §1
[10] = test system: Rattus norvegicus; assay: In vivo accumulation of DA in striatum of rat brain at a dose of 53 umol/kg.; type: functional; how it was run: as §2
[11] = test system: Rattus norvegicus; assay: In vivo accumulation of 5-HTP in striatum of rat brain at a dose of 53 umol/kg.; type: functional; how it was run: as §2
[12] = test system: Rattus norvegicus; assay: In vivo accumulation of 5-HT in striatum of rat brain at a dose of 53 umol/kg.; type: functional; how it was run: as §2
[13] = test system: Rattus norvegicus; assay: In vivo accumulation of 5-HTP in hemisphere of rat brain at a dose of 53 umol/kg.; type: functional; how it was run: as §2
[14] = test system: Rattus norvegicus; assay: In vivo accumulation of DOPA in striatum of rat brain at a dose of 63 umol/kg.; type: functional; how it was run: as §1
[15] = test system: Rattus norvegicus; assay: In vivo accumulation of 5-HTP in brain stem of rat brain at a dose of 63 umol/kg.; type: functional; how it was run: as §2
[16] = test system: Rattus norvegicus; assay: In vivo accumulation of DOPA in hemisphere of rat brain at a dose of 63 umol/kg.; type: functional; how it was run: as §1
[17] = test system: Rattus norvegicus; assay: In vivo accumulation of 5-HTP in hemisphere of rat brain at a dose of 63 umol/kg.; type: functional; how it was run: as §2
[18] = test system: Rattus norvegicus; assay: In vivo accumulation of DOPA in brain stem of rat brain at a dose of 63 umol/kg.; type: functional; how it was run: as §2
[19] = test system: Rattus norvegicus; assay: In vivo accumulation of 5-HTP in striatum of rat brain at a dose of 63 umol/kg.; type: functional; how it was run: as §2
[20] = molecular target: T1, Dopamine receptor (Rattus norvegicus); assay: In vivo accumulation of DOPA in limbic of rat brain at a dose of 63 umol/kg.; type: functional, organism-based; how it was run: as §1
[21] = test system: Rattus norvegicus; assay: In vivo accumulation of 5-HTP in limbic of rat brain at a dose of 63 umol/kg.; type: functional; how it was run: as §2
[22] = test system: Rattus norvegicus; assay: In vivo accumulation of 5-HT in striatum of rat brain at a dose of 63 umol/kg.; type: functional; how it was run: as §2
[23] = test system: Rattus norvegicus; assay: In vivo accumulation of 5-HT in limbic of rat brain at a dose of 63 umol/kg.; type: functional; how it was run: as §2
[24] = test system: Rattus norvegicus; assay: In vivo accumulation of DA in striatum of rat brain at a dose of 63 umol/kg.; type: functional; how it was run: as §2

CCCN1CCC[C@@H]2Cc3cccc(O)c3C[C@H]21 [listing 1 of 3 here]
ED50 [1]: > 0.05 mg/kg
Control [2]: 97.5%

CCCN(CCC)[C@@H]1CCc2cccc(O)c2[C@H]1C (racemic)
ED50 [1]: > 0.05 mg/kg
Ki [3]: 1040 nM

CCCN1CCC[C@H]2Cc3cccc(O)c3C[C@@H]21 [listing 1 of 3 here]
Ki [3]: > 10000 nM

CCCN(CCC)[C@H]1Cc2c(O)cccc2C[C@H]1C [listing 1 of 2 here]
ED50 [1]: > 0.05 mg/kg

CCCN(CCC)[C@@H]1C[C@@H]1c1cccc(O)c1
ED50 [1]: > 0.05 mg/kg

CCCN1CCC[C@H]2Cc3cccc(O)c3C[C@H]21 [listing 1 of 3 here]
Control [4]: 76.9% and 83.2%
ED50 [1]: > 0.05 mg/kg
Control [2]: 116%

CCCN(CCC)[C@H]1Cc2c(O)cccc2C[C@@H]1C [listing 1 of 2 here]
ED50 [1]: 0.005 mg/kg

CCCN(CCC)C1CCc2cccc(O)c2C1C (racemic)
Ki [3]: 2.84 nM

CCCN(CCC)[C@H]1CCc2cccc(O)c2[C@H]1C
ED50 [1]: > 0.05 mg/kg
Ki [3]: 2920 nM

CCCN(CCC)[C@@H]1Cc2c(O)cccc2C[C@@H]1C
ED50 [1]: 0.02 mg/kg
Ki [3]: 394 nM

CCCN1CCC[C@H]2Cc3cccc(O)c3C[C@H]21 [listing 2 of 3 here]
Ki [3]: 151 nM

CCCN1CCC[C@@H]2Cc3cccc(O)c3C[C@H]21 [listing 2 of 3 here]
Ki [3]: 2810 nM

CCCN1CCC[C@@H]2c3c(O)cccc3CC[C@H]21 [listing 1 of 2 here]
Ki [3]: 32.3 nM

CCCN1CCC[C@H]2Cc3cccc(O)c3C[C@H]21 [listing 3 of 3 here]
Control [5]: 126.9%
Control [6]: 110.3%
Control [7]: 102.9%
Control [8]: 92.6%
Control [9]: 67.2%
Control [10]: 81.3%
Control [11]: 81%
Control [12]: 100%
Control [13]: 103.9%

CCCN(CCC)[C@H]1Cc2c(O)cccc2C[C@@H]1C [listing 2 of 2 here]
Ki [3]: 49.6 nM

Oc1cccc2c1C[C@H]1NCCC[C@@H]1C2
Control [14]: 84.2%
Control [15]: 101.7%
Control [16]: 79%
Control [17]: 81.9%
Control [18]: 91.4%
Control [19]: 96.5%
Control [20]: 84.4% and 89.8%
Control [21]: 82.3%
Control [22]: 100.5%
Control [23]: 89.4%
Control [24]: 92.4%

CCCN(CCC)C1Cc2c(O)cccc2CC1(C)C (racemic)
ED50 [1]: > 0.05 mg/kg
Ki [3]: > 10000 nM

CCCN1CCC[C@@H]2Cc3cccc(O)c3C[C@@H]21 [listing 1 of 3 here]
Control [5]: 82.3%
Control [6]: 87.6%
Control [7]: 107.5%
Control [8]: 80.6%
Control [9]: 68.3%
Control [10]: 105.3%
Control [11]: 76.1%
Control [12]: 118.7%
Control [13]: 77.9%

Oc1cccc2c1C[C@H]1NCCC[C@H]1C2
Control [14]: 84%
Control [15]: 106.8%
Control [16]: 64.2%
Control [17]: 101.4%
Control [18]: 94.9%
Control [19]: 108.8%
Control [20]: 82.4% and 85.6%
Control [21]: 92%
Control [22]: 100.5%
Control [23]: 89.4%
Control [24]: 92.4%

CCCN(CCC)[C@@H]1Cc2c(O)cccc2C[C@H]1C
ED50 [1]: > 0.043 mg/kg
Ki [3]: 1390 nM

CCCN1CCC[C@H]2c3c(O)cccc3CC[C@@H]21 [listing 1 of 2 here]
Ki [3]: 3.87 nM

CCCN1CCC[C@@H]2c3c(O)cccc3CC[C@H]21 [listing 2 of 2 here]
ED50 [1]: 0.0005 mg/kg
Control [2]: 117%

CCCN(CCC)[C@@H]1CCc2cccc(O)c2[C@@H]1C
Ki [3]: 2.08 nM

CCCN(CCC)[C@H]1Cc2c(O)cccc2C[C@H]1C (racemic)
Ki [3]: 656 nM

CCCN1CCC[C@H]2c3c(O)cccc3CC[C@@H]21 [listing 2 of 2 here]
ED50 [1]: 0.0005 mg/kg
Control [2]: 140%

Oc1cccc2c1C[C@@H]1NCCC[C@@H]1C2
Control [14]: 88%
Control [15]: 101.7%
Control [16]: 70.4%
Control [17]: 59.7%
Control [18]: 97.7%
Control [19]: 102.7%
Control [20]: 75.3% and 73.5%
Control [21]: 88.6%
Control [22]: 105%
Control [23]: 92.5%
Control [24]: 92.6%

Oc1cccc2c1C[C@@H]1NCCC[C@H]1C2
Control [14]: 85.3%
Control [15]: 115.8%
Control [16]: 85.2%
Control [17]: 107.8%
Control [18]: 90.3%
Control [19]: 116.8%
Control [20]: 85.7% and 95.5%
Control [21]: 104.6%
Control [22]: 116%
Control [23]: 109.6%
Control [24]: 97.4%

CCCN(CCC)[C@H]1Cc2c(O)cccc2C[C@@H]1C (racemic)
Ki [3]: 104 nM

CCCN1CCC[C@H]2Cc3cccc(O)c3C[C@@H]21 [listing 2 of 3 here]
Control [4]: 91.4% and 87.5%
ED50 [1]: > 0.05 mg/kg
Control [2]: 98.8%

CCCN1CCC[C@@H]2Cc3cccc(O)c3C[C@@H]21 [listing 2 of 3 here]
Ki [3]: > 10000 nM

CCCN(CCC)[C@@H]1C[C@@H]1c1ccccc1O
ED50 [1]: 0.04 mg/kg

CCCN1CCC[C@H]2Cc3cccc(O)c3C[C@@H]21 [listing 3 of 3 here]
Control [5]: 117.7%
Control [6]: 112.4%
Control [7]: 95.1%
Control [8]: 102.3%
Control [9]: 91.4%
Control [10]: 95.4%
Control [11]: 124.8%
Control [12]: 116.9%
Control [13]: 113%

CCCN1CCC[C@@H]2Cc3cccc(O)c3C[C@H]21 [listing 3 of 3 here]
Control [5]: 125.1%
Control [6]: 91.9%
Control [7]: 114.3%
Control [8]: 88%
Control [9]: 66.1%
Control [10]: 114.5%
Control [11]: 85%
Control [12]: 132%
Control [13]: 92.2%

CCCN1CCC[C@@H]2Cc3cccc(O)c3C[C@@H]21 [listing 3 of 3 here]
ED50 [1]: > 0.05 mg/kg
Control [2]: 63%

CCCN(CCC)C1(C)CCc2cccc(O)c2C1 (racemic)
ED50 [1]: > 0.05 mg/kg
Ki [3]: 1130 nM

CCCN(CCC)[C@H]1Cc2c(O)cccc2C[C@H]1C [listing 2 of 2 here]
Ki [3]: 2020 nM
